For 13 compounds, inhibition results are on record in PubChem BioAssay AID1451 (NMMLSC, 2008).

Molecules are shown by their SMILES. The list shows a part of the results. A number with no mark means an inactive call. Activity calls are given as the source filed them.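 How the source made its calls: active means inhibition of pump activity above 50%; inactive means the rest.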

Chain of ATP-dependent translocase ABCB1 (Homo sapiens) (P08183 whole entry, looked up): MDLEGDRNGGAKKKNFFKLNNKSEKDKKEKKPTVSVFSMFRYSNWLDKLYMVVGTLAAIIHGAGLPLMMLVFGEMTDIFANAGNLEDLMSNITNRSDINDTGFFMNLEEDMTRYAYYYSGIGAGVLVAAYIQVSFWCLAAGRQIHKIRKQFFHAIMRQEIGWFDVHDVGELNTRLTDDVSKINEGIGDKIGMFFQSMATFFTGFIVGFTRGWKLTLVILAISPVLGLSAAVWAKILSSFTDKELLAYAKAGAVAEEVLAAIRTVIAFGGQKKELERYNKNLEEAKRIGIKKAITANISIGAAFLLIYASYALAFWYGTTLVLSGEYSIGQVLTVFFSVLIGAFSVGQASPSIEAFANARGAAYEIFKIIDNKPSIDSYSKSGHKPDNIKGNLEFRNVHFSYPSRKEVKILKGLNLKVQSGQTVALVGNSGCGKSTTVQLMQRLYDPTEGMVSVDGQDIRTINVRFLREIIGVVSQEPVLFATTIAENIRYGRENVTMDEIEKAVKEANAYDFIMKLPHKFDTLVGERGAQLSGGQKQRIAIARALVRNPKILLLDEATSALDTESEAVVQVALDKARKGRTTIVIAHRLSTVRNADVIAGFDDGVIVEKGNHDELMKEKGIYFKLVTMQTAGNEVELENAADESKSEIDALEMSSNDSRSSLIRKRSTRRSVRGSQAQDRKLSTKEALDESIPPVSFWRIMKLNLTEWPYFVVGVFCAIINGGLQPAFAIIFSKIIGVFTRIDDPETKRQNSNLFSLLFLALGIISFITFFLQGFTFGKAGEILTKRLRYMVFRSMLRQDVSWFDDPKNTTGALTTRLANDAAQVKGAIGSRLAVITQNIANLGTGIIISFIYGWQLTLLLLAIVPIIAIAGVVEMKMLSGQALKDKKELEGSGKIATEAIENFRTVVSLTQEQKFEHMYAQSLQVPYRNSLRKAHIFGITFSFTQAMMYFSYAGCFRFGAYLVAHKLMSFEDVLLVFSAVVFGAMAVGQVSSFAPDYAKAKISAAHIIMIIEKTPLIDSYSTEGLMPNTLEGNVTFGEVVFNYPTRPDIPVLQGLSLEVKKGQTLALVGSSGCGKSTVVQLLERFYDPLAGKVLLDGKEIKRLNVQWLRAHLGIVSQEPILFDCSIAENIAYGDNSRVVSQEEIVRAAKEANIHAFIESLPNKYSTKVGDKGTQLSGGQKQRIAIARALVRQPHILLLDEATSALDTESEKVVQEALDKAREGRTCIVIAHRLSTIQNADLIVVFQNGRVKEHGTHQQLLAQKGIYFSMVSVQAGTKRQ

This assay deals with ATP-dependent translocase ABCB1 (Homo sapiens) (UniProt P08183). As to the kind of experiment: blockers of ABCB1-mediated dye efflux – cell-based, single point, ABCG2 counter-screen, confirmation (AID 1451).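 Further: 0% = DMSO and 100% = nicardipine full pump inhibition.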 Particulars: CCRF-Adr cells, JC-1 efflux, flow cytometry; at 6.6 µM; stronger effect = higher value. Summed up: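 material = ABCB1-expressing CCRF-Adr cells | amount = 3 million cells per mL final in well | reagent = JC-1 substrate | compound dosing = single test-compound dose, 6.6 µM final | timing = 10 min exposure, 25 °C | measured by = flow cytometry, 530 nm emission | control set = nicardipine as high control, DMSO as low control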
For orientation: inhibition means the drop in the measured response relative to a control, in per cent. For the compound `O=C(Cc1c[nH]c2ccccc12)N/N=C/c1cccc(F)c1`, the inhibition is -0.99%.

As for `COc1cccc(NC(=O)c2ccc(Cn3cc([N+](=O)[O-])cn3)o2)c1`, the inhibition was -0.63%.

Regarding `Cc1cccc2cc(CN(Cc3cccs3)C(c3nnnn3C3CCCC3)C(C)C)c(=O)[nH]c12` (stereo not drawn), the inhibition was 61.6% (active).

As to `Cc1c(CCOC(=O)CC23CC4CC(CC(C)(C4)C2)C3)sc[n+]1Cc1ccc([N+](=O)[O-])cc1`, the inhibition is 0.26%.

For the compound `CCOC(=O)c1sc(NC(=O)CSc2nnc(-c3ccco3)o2)c(C(=O)OCC)c1C`, the inhibition is 15.2%.

Take `COc1ccc(C)cc1NC(=O)C(Sc1ccccc1)c1ccccc1` (stereo not drawn): the inhibition is 3.76%.

In the case of `Cc1ccc(OCC(O)CN2CCN(CC(O)COc3ccc(C)cc3Cl)CC2)c(Cl)c1` (stereo not drawn), the inhibition is 17.1%.

Take `COc1ccc(-n2c(C)cc(C(=O)COC(=O)c3cc(OC)c(OC)cc3NC(=O)c3cccs3)c2C)cc1`: the inhibition is 3%.

With `CCN1/C(=C/c2ccc3ccc(C)cc3[n+]2CC)Sc2ccccc21`, the inhibition is -9.15%.

Regarding `C=CCn1c(SCCOc2ccc(OC)cc2)nnc1C(NC(=O)c1ccc(OC)cc1)C(C)C` (stereo not drawn), the inhibition is 23.6%.

With `Cc1ccc(-n2c(SCC(=O)Nc3ncc(Cl)cc3Cl)nc3ccccc32)cc1`, the inhibition is 41.2%.

Regarding `C/C(=N\Nc1ncc(Cl)cc1Cl)c1ccc(S(=O)(=O)NCc2ccco2)cc1`, the inhibition is 1.61%.

For the compound `CCOCC(=O)Nc1sc2c(c1C(=O)OCC)CCCC2`, the inhibition was 2.32%.
